For data set [1], the target named is T1, Ub (Homo sapiens, UniProt P0CG48). As to the kind of experiment: NMR titration of 15N-labeled Ub. Format: binding.
The next data set concerns the target Ub^R42E (Homo sapiens, UniProt P0CG48, R42E). As to the kind of experiment: NMR titration of 15N-labeled Ub^R42E. Format: binding. The following applies: read-out: Dissociation constant, Ub^R42E (NMR titration); Table 2. In short, it runs like this: (§1)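 Ub point mutants were made by PCR mutagenesis of human wild-type Ub in pET3a, with DpnI digestion and sequence verification. Increasing amounts of unlabeled ubistatin were titrated into 15N-labeled protein in 20 mM phosphate pH 6.8, 0.02% NaN3, 5% D2O, at 23°. Signal shifts and attenuations were tracked in 1H-15N HSQC or SOFAST-HMQC spectra, and spectral perturbations were quantified at each titration step.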

Another data set deals with OTUB1. Nature of the data set: Gel-based assay of K48-Ub2 disassembly by OTUB1. Format: biochemical. The conditions noted are these: stoichiometric ubiB.
Data set [2] addresses T2, Ub^R42E,R72E (Homo sapiens, UniProt P0CG48, R42E/R72E). As to the kind of experiment: 15N T1 relaxation of Ub^R42E,R72E with ubistatin. The following applies: mean (SD). Format: binding. In short, it runs like this: (§2)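 Human Ub and its point mutants were expressed from pET3a and made by PCR mutagenesis. Samples were in 20 mM phosphate buffer (pH 6.8) with 0.02% (w/v) NaN3 and 5% D2O. 15N T1 was measured at 23° on 600 and 800 MHz spectrometers with cryoprobes, using standard pulse sequences.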

The target in data set [3] is T3, K48-Ub2 (Homo sapiens, UniProt P0CG48). Nature of the data set: ubiB fluorescence anisotropy titration with K48-Ub2. Format: binding. The conditions noted are these: read-out: Kd, K48-Ub2 (fluorescence anisotropy). In short, it runs like this:
(§3)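 Fluorescence anisotropy was measured at 21°C in PBS pH 7.4. ubiB was held at 1 μM for Ub2 titrations and 10 μM for Ub, while Ub or Ub2 was varied. Readings were taken in T-configuration, excitation 386 nm, emission 485 nm. Anisotropy change was fitted to a single-site binding model for Kd.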

Data set [4] has as its target T4, Ub^R74E (Homo sapiens, UniProt P0CG48, R74E). Nature of the data set: 15N T1 relaxation of Ub^R74E with ubistatin. Format: binding. The following applies: mean (SD). Put shortly:
as §2

Another data set relates to Ubp6. As to the kind of experiment: Gel-based assay of K48-Ub2 disassembly by Ubp6. Format: biochemical, yeast.
In data set [5] the target is T2, Ub^R42E,R72E. Nature of the data set: NMR titration of 15N-labeled Ub^R42E,R72E. Format: binding. Put shortly: as §1
The target of data set [6] is T3, K48-Ub2. As to the kind of experiment: NMR competition assay against ubiquilin-1 UBA domain for K48-Ub2. Format: binding.
Data set [7] addresses T1, Ub. As to the kind of experiment: ubiB fluorescence anisotropy titration with Ub. Format: binding. The following applies: read-out: Kd, Ub (fluorescence anisotropy). In short, it runs like this:
as §3

A further data set concerns AMSH. Nature of the data set: Gel-based assay of K63-Ub2 disassembly by AMSH. Format: biochemical. The following applies: stoichiometric ubiB.
The target of data set [8] is T5, Ub^72 (Homo sapiens, UniProt P0CG48). Nature of the data set: NMR titration of 15N-labeled Ub^72. Format: binding. In short, it runs like this:
(§4)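 Unlabeled ubistatin was added in increasing amounts to 15N-labeled Ub variant in 20 mM phosphate (pH 6.8), 0.02% NaN3, 5% D2O at 23°. Binding was followed in 1H-15N HSQC or SOFAST-HMQC spectra. Signal shifts were quantified as CSPs and fitted against bound fraction to give Kd.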

For data set [9], the target named is T1, Ub. As to the kind of experiment: 15N T1 relaxation of Ub with ubistatin. The following applies: mean (SD) over residues in structured regions. Format: binding. Put shortly: (§5)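 15N T1 longitudinal relaxation measured with standard pulse sequences at 23°, 600 and 800 MHz with cryoprobes. 15N-labeled human Ub or K48-linked Ub2 was free or mixed with ubistatin in 20 mM phosphate buffer pH 6.8 with 0.02% (w/v) NaN3 and 5% D2O. Values are means with standard deviations averaged over residues in structured regions.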

The test system of another data set is HeLa and RCC4 cells. Nature of the data set: ubiB internalization in live cells by fluorescence microscopy. Format: cell-based, human. The conditions noted are these: 10 μM ubiB, 6 hrs. Put shortly:
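HeLa and RCC4 cells were grown in DMEM/10% FBS on glass-bottom dishes, exposed to 10 μM ubiB for 6 hrs, and washed three times in PBS. Plasma membrane was stained with Texas Red wheat germ agglutinin (1:500, 15 min). Live cells were imaged by confocal Z-stacks (63× oil), with 405 nm excitation for ubiB and 555 nm for the membrane probe.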

A further data set has as its system yeast 26S proteasome. As to the kind of experiment: Gel-based assay of DUB activity of 26S proteasome. Format: biochemical.
A further data set deals with K63-Ub2. Nature of the data set: ubiB fluorescence anisotropy titration with K63-Ub2. Format: binding, human. The conditions noted are these: read-out: Kd, K63-Ub2 (fluorescence anisotropy). Put shortly:
as §3
For orientation: Polarisation of emitted light reports the rotation of a fluorescent probe.

A further data set has as its system HeLa cells. As to the kind of experiment: Perturbation of the Ub landscape in cells. Format: cell-based, human.
The target of another data set is K11-Ub2 (Homo sapiens, UniProt P0CG48). As to the kind of experiment: ubiB fluorescence anisotropy titration with K11-Ub2. The following applies: read-out: Kd, K11-Ub2 (fluorescence anisotropy). Format: binding. In short, it runs like this: as §3
The target in data set [10] is T1, Ub. As to the kind of experiment: NMR competition assay against ubiquilin-1 UBA domain for Ub. The following applies: up to 3-fold molar excess. Format: binding.
In the next data set the test system is CFTR ubiquitination. As to the kind of experiment: In vitro CFTR ubiquitination assay. Format: biochemical, yeast.
Data set [11] concerns the target T6, Ub^R74A (Homo sapiens, UniProt P0CG48, R74A). As to the kind of experiment: 15N T1 relaxation of Ub^R74A with ubistatin. Format: binding. The following applies: mean (SD). In short, it runs like this: as §2
In data set [12] the test system is Rpn11 in purified proteasome. As to the kind of experiment: Proteasome/Rpn11 inhibition assay. Format: biochemical, human. Put shortly: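 Human erythrocyte proteasome was used with Ub4pep substrate: His6, four head-to-tail Ub repeats and a 30-mer peptide whose cysteine carried Oregon Green 488. Compounds were screened at 10 μM. IC50 came from 0–100 μM series in quadruplicate.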

Data set [13] concerns the target T3, K48-Ub2. Nature of the data set: 15N T1 relaxation of K48-Ub2 with ubistatin. Format: binding. The following applies: mean (SD). Put shortly: as §5
Data set [14] has as its target T4, Ub^R74E. Nature of the data set: NMR titration of 15N-labeled Ub^R74E. Format: binding. In short, it runs like this:
as §4

Data set [15] concerns the target T6, Ub^R74A. As to the kind of experiment: NMR titration of 15N-labeled Ub^R74A. Format: binding. Put shortly:
as §4

A further data set has as its system Cezanne (OTUD7B). As to the kind of experiment: Gel-based assay of K11-Ub2 disassembly by Cezanne. Format: biochemical. The conditions noted are these: stoichiometric ubiB.
Data set [16] concerns the target T5, Ub^72. As to the kind of experiment: 15N T1 relaxation of Ub^72 with ubistatin. Format: binding. The conditions noted are these: mean (SD). Put shortly:
as §2

For data set [17], the target named is T3, K48-Ub2. Nature of the data set: SANS of K48-Ub2 with ubiB. Format: binding. The following applies: equimolar ubiB.
Data set [18] addresses T1, Ub. Nature of the data set: SANS of Ub with ubiB. The conditions noted are these: equimolar ubiB. Format: binding.

Several values for one entry are separate records, joined by “and”; a condition that tells them apart may be missing. Equal entries are not always repeated.

As for `O=S(=O)(O)c1cccc2cccc(Nc3ccccc3)c12` [ANS, 8-anilinonaphthalene-1-sulfonic acid, reference compound], the “CSPs in Ub upon titration” value on Ub [1] was below 0.1 ppm.

As usually defined, the IC50 is the concentration that gives 50% inhibition. Take `O=S(=O)(O)c1ccc2c(ccc3nn(-c4ccc(/C=C/c5ccc(-n6nc7ccc8cc(S(=O)(=O)O)ccc8c7n6)cc5S(=O)(=O)O)c(S(=O)(=O)O)c4)nc32)c1` [ubiB, Ubistatin B]: the Kd at Ub^R42E was 396 µM; at Ub [1] (read-out: Dissociation constant, Ub (NMR titration), Table 2) it was 11.3 µM; at K48-Ub2 [3], 0.264 ± 0.023 µM; at Ub^R42E,R72E [5] (read-out: Dissociation constant, Ub^R42E,R72E (NMR titration), Table 2) it was above 1000 µM; on Ub [7], 14 ± 1.6 µM; on Ub^72 [8] (read-out: Dissociation constant, Ub^72 (NMR titration), Table 2), 73.1 µM. For the same compound, the Kd at K63-Ub2 came out at 4.88 ± 0.22 µM; on K11-Ub2, 1.83 ± 0.05 µM; on Ub^R74E [14] (read-out: Dissociation constant, Ub^R74E (NMR titration), Table 2) it was 67.6 µM; on Ub^R74A [15] (read-out: Dissociation constant, Ub^R74A (NMR titration), Table 2), 40.3 µM. Also, the “disassembly of K48-Ub2 by OTUB1” value in the data set on OTUB1 is recorded as “prevented”. Besides, the “direct binding to 15N Ub by CSPs” value on Ub [1] (starting Ub 1 mM) was “produced CSPs in and around Ub's hydrophobic patch”. In addition, the “15N T1 of Ub^R42E,R72E in the presence of ubistatin” value on Ub^R42E,R72E [2] is on record as 493 (27) ms. For the same compound, the “15N T1 of Ub^R74E in the presence of ubistatin” value on Ub^R74E [4] was 556 (28) ms. In addition, the “effect on disassembly of K48-Ub2 by Ubp6” value in the data set on Ubp6 is reported as “concentration-dependent effect”. For the same compound, the “binding to Ub^R42E,R72E” value on Ub^R42E,R72E [5] is “only negligible CSPs”. Moreover, the “competition with UBA for binding to K48-Ub2” value at K48-Ub2 [6] is reported as “outcompeted UBA for binding to K48-Ub2”. Also, in the data set on AMSH, the “disassembly of K63-Ub2 by AMSH” value is “prevented”. Further, on Ub^72 [8], the “decrease in binding affinity, Ub^72 vs Ub” value stood at 6 fold. Further, the “15N T1 of Ub in the presence of ubistatin” value on Ub [9] amounted to 660 ± 25 ms. Further, the “toxicity judged by cell morphology” value with HeLa and RCC4 cells is listed as “not toxic”. In the data set on HeLa and RCC4 cells (no chemical permeabilization), the “cell internalization” value was “distinct ubiB fluorescence at and within the boundaries of the fluorescently labeled plasma membrane”. Besides, in the data set on yeast 26S proteasome (20 hr time course), the “disassembly of K11-Ub6+ by 26S proteasome” value is on record as “only trace amounts of cleavage intermediates appeared”. For the same compound, in the data set on yeast 26S proteasome (K11, K48, K63 linkage-specific antibodies), the “processing of Ubch5b-Ubn by 26S proteasome” value is reported as “preserved all three linkage types”. The “Ub conjugates below 70 kDa” value with HeLa cells (2 μM ubiB, 8 hrs) is “greatly diminished”. Also, in the data set with HeLa cells (6 hrs ubiB treatment), the “Ub conjugates, RIPA lysis, Western blot” value was “increases the amount of Ub conjugates”. Further, the “competition with UBA for binding to Ub” value on Ub [10] is given as “outcompetes UBA for binding to Ub”. In the data set with CFTR ubiquitination, the “concentration required for complete inhibition of ubiquitination” value is at least 100 µM. The “CFTR protein modified (ubiquitinated), DMSO control = 100%” value in the data set on CFTR ubiquitination (100 μM compound, 26°C, 60 min) came out at 18±2%. Besides, in the data set with CFTR ubiquitination (at 1 μM ubiB), the inhibition of ubiquitination is 5-10%. The concentration for half-maximal inhibition (IC50) in the data set with CFTR ubiquitination (read-out: IC50, CFTR ubiquitination, titration of ubiB) is ~10 µM and 10 µM; in [12] (read-out: IC50, DUB activity of Rpn11 in purified proteasome, deubiquitination), 1.1 µM and 1 µM. For the same compound, the “15N T1 of Ub^R74A in the presence of ubistatin” value on Ub^R74A [11] was 544 (26) ms. Further, the inhibition of deubiquitination in [12] (at 1 μM ubiB) is given as around 50%. Besides, the “15N T1 of K48-Ub2 in the presence of ubistatin” value on K48-Ub2 [13] is reported as 942 (66) ms. For the same compound, the “weakening of ubiB binding, Ub^R74E vs Ub” value at Ub^R74E [14] turned out to be 6 fold. Besides, the “weakening of ubiB binding, Ub^R74A vs Ub” value at Ub^R74A [15] was 3.5 fold. Moreover, the “disassembly of K11-Ub2 by Cezanne (OTUD7B)” value with Cezanne (OTUD7B) is reported as “prevented”. Besides, the “15N T1 of Ub^72 in the presence of ubistatin” value at Ub^72 [16] is 482 (28) ms. For the same compound, the “Radius of gyration (Rg) of K48-Ub2 + ubiB” value at K48-Ub2 [17] was 20.1 (0.1) Å. For the same compound, the “Radius of gyration (Rg) of Ub + ubiB” value at Ub [18] is 17.4 (0.1) Å.

(Values after publication PMC5731780 (Structure (London, England : 1993), 2017).)
